Data as given in ChEMBL document CHEMBL1142490, “2-Phenyl-imidazo[1,2-a]pyridine compounds containing hydrophilic groups as potent and selective ligands for peripheral benzodiazepine receptors: synthesis, binding affinity and electrophysiological studies” (J Med Chem, 2008).
Several values for one entry are separate records, joined by “and”; a condition that tells them apart may be missing. Identical values can stand only once. Activity calls are given as the source filed them. The calls are words filed in the database; no cut-off is given here.

Columns and labels:
[1] = Displacement of [3H]flunitrazepam from central benzodiazepine receptor in Sprague-Dawley rat cerebral cortex membrane by liquid scintillation counting; type: tissue-based
Summary of the method: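 Rat cortical membranes in 50 mM Tris-HCl, pH 7.4, 0.4–0.5 mg protein. Incubated with [3H]flunitrazepam (0.5 nM final) for 60 min at 0 °C. Filtration, then scintillation counting. Nonspecific binding defined with 5 µM diazepam. Ki from three experiments in duplicate.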

Translocator protein = Translocator protein (Rattus norvegicus, UniProt P16257); experiment: Displacement of [3H]PK11195 from peripheral benzodiazepine receptor in Sprague-Dawley rat cerebral cortex membrane by liquid scintillation counting; type: tissue-based
Translocator protein, sequence (P16257 whole entry, looked up): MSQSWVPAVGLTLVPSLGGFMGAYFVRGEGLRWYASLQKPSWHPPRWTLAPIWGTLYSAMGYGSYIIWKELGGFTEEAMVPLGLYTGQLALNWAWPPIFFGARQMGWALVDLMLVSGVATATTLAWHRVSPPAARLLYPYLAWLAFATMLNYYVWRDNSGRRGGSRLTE
Summary of the method: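 Rat cerebral cortex membranes are washed in PBS, pH 7.4. Incubation with [3H]-ligand (1 nM final), 0.15–0.20 mg protein, 90 min. Filtration on PEI-presoaked GF/B filters, then scintillation counting. Nonspecific binding defined with 10 µM unlabelled ligand. Ki from three experiments in duplicate.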

[2] = target: T1, GABA-A receptor; alpha-1/beta-2/gamma-2 (Homo sapiens) (UniProt P14867+P47870+P18507); experiment: Agonist activity at human recombinant GABAA alpha-1-beta-2-gamma-2L receptor expressed in Xenopus oocytes assessed as change in GABA-induced chloride current amplitude at 1 uM by voltage clamp technique; type: functional, cell-based; conditions: Oocyte
Summary of the method: (§1)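 Xenopus oocytes (stage V–VI, defolliculated) are nuclear-injected with human α1, β2 and γ2L cDNAs (1:1:1) and recorded about 24 h later. Two-electrode voltage clamp at -70 mV, MBS perfusion, room temperature. […] Reported as percent change from control; 5–10 oocytes per concentration.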

[3] = target: T1, GABA-A receptor; alpha-1/beta-2/gamma-2 (Homo sapiens); experiment: Agonist activity at human recombinant GABAA alpha-1-beta-2-gamma-2L receptor expressed in Xenopus oocytes assessed as change in GABA-induced chloride current amplitude at 10 uM by voltage clamp technique; type: functional, cell-based; conditions: Oocyte; summary of the method: as §1
Rattus norvegicus [4] = organism: Rattus norvegicus; experiment: Selectivity ratio of Ki for central benzodiazepine receptor to Ki for peripheral benzodiazepine receptor in Sprague-Dawley rat cerebral cortex membrane; type: tissue-based
Rattus norvegicus [5] = organism: Rattus norvegicus; experiment: Agonist activity at GABAA alpha-1-beta-2-gamma-2L receptor in Sprague-Dawley rat hippocampal CA1 pyramidal neurons assessed as increase in miniature inhibitory postsynaptic current amplitude at 30 uM after 30 mins by whole-cell patch clamp technique; type: functional, tissue-based; conditions: Hippocampus
Summary of the method: (§2)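 Coronal hippocampal slices (300 µm) from male Sprague-Dawley rats anesthetized with ketamine (250 mg/kg i.p.) are recovered in ACSF, 40 min at 34 °C, then 30 min at room temperature. Whole-cell recordings of mIPSCs from CA1 pyramidal neurons at -65 mV, CsCl-based internal with QX-314. Compound bath-perfused at 30 µM for 30 min. Readout is mIPSC amplitude or decay time versus the pre-drug control.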

Rattus norvegicus [6] = organism: Rattus norvegicus; experiment: Agonist activity at GABAA alpha-1-beta-2-gamma-2L receptor in Sprague-Dawley rat hippocampal CA1 pyramidal neurons assessed as increase in miniature inhibitory postsynaptic current decay time at 30 uM after 30 mins by whole-cell patch clamp technique; type: functional, tissue-based; conditions: Hippocampus; summary of the method: as §2
Rattus norvegicus [7] = organism: Rattus norvegicus; experiment: Agonist activity at GABAA alpha-1-beta-2-gamma-2L receptor in Sprague-Dawley rat hippocampal CA1 pyramidal neurons assessed as inhibition of miniature inhibitory postsynaptic current amplitude at 30 uM after 30 mins in presence of 1 uM finasteride by whole-cell patch clamp technique; type: functional, tissue-based; conditions: Hippocampus
Summary of the method: (§3)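 Rat hippocampal slices, whole-cell mIPSC recording from CA1 pyramidal neurons at -65 mV. Compound (30 µM) co-applied with finasteride (1 µM) for 30 min. Change in mIPSC amplitude or decay averaged over a 3 min period and given as mean percent change, n = 6.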

Rattus norvegicus [8] = organism: Rattus norvegicus; experiment: Agonist activity at GABAA alpha-1-beta-2-gamma-2L receptor in Sprague-Dawley rat hippocampal CA1 pyramidal neurons assessed as inhibition of miniature inhibitory postsynaptic current decay time at 30 uM after 30 mins in presence of 1 uM finasteride by whole-cell patch clamp technique; type: functional, tissue-based; conditions: Hippocampus; summary of the method: as §3
[9] = target: T1, GABA-A receptor; alpha-1/beta-2/gamma-2 (Homo sapiens); experiment: Agonist activity at human recombinant GABAA alpha-1-beta-2-gamma-2L receptor expressed in Xenopus oocytes assessed as inhibition of GABA-induced chloride current amplitude at 10 uM in presence of 10 uM flumazenil by voltage clamp technique; type: functional, cell-based; conditions: Oocyte
Summary of the method: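 Two-electrode voltage clamp (-70 mV) of oocytes expressing human α1β2γ2L GABAA receptors. Percent change of GABA response by compound at 10 µM measured with and without flumazenil at 10 µM. Mean of four oocytes ± SEM.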

Row | SMILES | Ki [1] [nM] | Ki (Translocator protein) [nM] | Activity [2] | Activity [3] [%] | Ratio Ki (Rattus norvegicus [4]) | Activity (Rattus norvegicus [5]) | Activity (Rattus norvegicus [6]) | Activity (Rattus norvegicus [7]) | Activity (Rattus norvegicus [8]) | Activity [9]
1 | CCCN(CCC)C(=O)Cc1c(-c2ccc(Cl)cc2)nc2c(NC(=O)CC(=O)O)cccn12 | > 10 | 193 | 9.6% | 19.8 |  |  |  |  |  | 
2 | CCCCN(C)C(=O)Cc1c(-c2ccc(Cl)c(N)c2)nc2c(Cl)cc(Cl)cn12 | 535 | 0.78 |  |  | 686 |  |  |  |  | 
3 | CCCCN(C)C(=O)Cc1c(-c2ccc(Cl)c(N)c2)nc2c(Cl)cccn12 | 194 | 1.04 | 9.5% | 10.7 | 187 |  |  |  |  | 
4 | CCCN(CCC)C(=O)Cc1c(-c2nccs2)nc2c(Cl)cc(Cl)cn12 | > 10 | 2.07 | 6.3% | 60.6 |  |  |  |  |  | 
5 | CCCN(CCC)C(=O)Cc1c(-c2ccc(Cl)cc2)nc2c(NC(=O)CCCC(=O)O)cccn12 | > 10 | 118 | 7.3% | -1.9 |  |  |  |  |  | 
6 | CCCN(CCC)C(=O)Cc1c(-c2ccc(N)cc2)nc2c(Cl)cc(Cl)cn12 [listing 1 of 3 here] |  |  | 8.1% and 29.9% |  |  |  |  |  |  | 
7 | CCCCN(C)C(=O)Cc1c(-c2ccc(O)cc2)nc2c(Cl)cc(Cl)cn12 | 2930 | 0.87 | 7.9% | -23.6 |  |  |  |  |  | 
8 | CCCN(CCC)C(=O)Cc1c(-c2ccc(N)cc2)nc2c(Cl)cc(Cl)cn12 [listing 2 of 3 here] | 1020 | 2.76 |  |  |  |  |  |  |  | 
9 | CCCN(CCC)C(=O)Cc1c(-c2ccc(Cl)cc2)nc2c(NC(=O)CN)cccn12 | > 10 | 14.2 |  |  |  |  |  |  |  | 
10 | CCCN(CCC)C(=O)Cc1c(-c2ccc(Cl)c([N+](=O)[O-])c2)nc2c(Cl)cc(Cl)cn12 | > 10 | 0.24 | 14.9% | 9.6 |  | Active | Active | inactive | inactive | 
11 | CN(C(=O)Cc1c(-c2ccc(O)cc2)nc2c(Cl)cc(Cl)cn12)c1ccccc1 | 5130 | 0.32 | -5.9% | 6.7 | > 1000 |  |  |  |  | 
12 | CCCN(CCC)C(=O)Cc1c(-c2ccc(Cl)c(N)c2)nc2c(Cl)cc(Cl)cn12 [listing 1 of 3 here] |  |  | -6.2% and -2.9% |  |  |  |  |  |  | 
13 | CCCCN(C)C(=O)Cc1c(-c2ccc(Cl)c([N+](=O)[O-])c2)nc2c(Cl)cccn12 | > 10 | 1.16 | 12.1% | -20 |  |  |  |  |  | 
14 | CCCN(CCC)C(=O)Cc1c(-c2ccc(OC(=O)CCC(=O)OC)cc2)nc2c(Cl)cc(Cl)cn12 | > 10 | 1.69 | 16.6% | 37.5 |  |  |  |  |  | 
15 | CCCN(CCC)C(=O)Cc1c(-c2ccc([N+](=O)[O-])cc2)nc2c(Cl)cc(Cl)cn12 | > 10 | 0.15 | -4.2% | -16.6 |  |  |  |  |  | 
16 | CCCN(CCC)C(=O)Cc1c(-c2ccc(Cl)c(NC(=O)CCC(=O)O)c2)nc2c(Cl)cc(Cl)cn12 | > 10 | 14.4 | 11.5% | 10 |  |  |  |  |  | 
17 | CCCN(CCC)C(=O)Cc1c(-c2ccc(Cl)cc2)nc2c(NC(=O)CCC(=O)OCC)cccn12 | > 10 | 0.86 |  |  |  |  |  |  |  | 
18 | CCCCN(C)C(=O)Cc1c(-c2ccc(OC)cc2)nc2c(Cl)cc(Cl)cn12 | > 10 | 0.73 | 24.8% | -16.5 |  |  |  |  |  | 
19 | CCC(C)N(C)C(=O)c1cc2ccccc2c(-c2ccccc2Cl)n1 (configuration not stated) [PK-11195] | > 10 |  | 4.9% | 9.4 |  |  |  |  |  | 
20 | CCCN(CCC)C(=O)Cc1c(-c2ccc(Cl)cc2)nc2c(NC(=O)CCC(=O)O)cccn12 | > 10 | 285 | 1.3% | 12.3 |  |  |  |  |  | 
21 | CCCN(CCC)C(=O)Cc1c(-c2ccc(N)cc2)nc2c(Cl)cc(Cl)cn12 [listing 3 of 3 here] | 246 | 2.22 |  |  |  |  |  |  |  | 
22 | CCCN(CCC)C(=O)Cc1c(-c2ccc(OC(=O)CN)cc2)nc2c(Cl)cc(Cl)cn12 | > 10 | 1.52 | 26.6% | 71 |  |  |  |  |  | 
23 | CCCN(CCC)C(=O)Cc1c(-c2ccc(Cl)c(N)c2)nc2c(Cl)cc(Cl)cn12 [listing 2 of 3 here] | > 10 | 0.33 |  |  |  |  |  |  |  | 
24 | CCCN(CCC)C(=O)Cc1c(-c2ccc(O)cc2)nc2c(Cl)cc(Cl)cn12 | > 10 | 1.31 | -3.9% | 23.8 | > 1000 |  |  |  |  | 
25 | COc1ccc(-c2nc3c(Cl)cc(Cl)cn3c2CC(=O)N(C)c2ccccc2)cc1 | 1000 | 0.23 | -8.1% | -8 |  |  |  |  |  | 
26 | CCCCN(C)C(=O)Cc1c(-c2ccc(Cl)c([N+](=O)[O-])c2)nc2c(Cl)cc(Cl)cn12 |  | 0.3 | -10.2% | -9.6 |  |  |  |  |  | 
27 | CN(C(=O)Cc1c(-c2nccs2)nc2c(Cl)cc(Cl)cn12)c1ccccc1 | > 10 | 1.44 | -1.2% | 19.4 |  |  |  |  |  | 
28 | CCCN(CCC)C(=O)Cc1c(-c2ccc(OC)cc2)nc2c(Cl)cc(Cl)cn12 | > 10 | 0.31 | 8.8% | 55.9 |  |  |  |  |  | inactive
29 | CCCN(CCC)C(=O)Cc1c(-c2ccc(Cl)c(N)c2)nc2c(Cl)cc(Cl)cn12 [listing 3 of 3 here] |  | 0.45 |  |  |  |  |  |  |  | 
